Results on 12 compounds are retold here after ChEMBL document CHEMBL4477183, “Antimicrobial Peptide from the Wild Bee Hylaeus signatus Venom and Its Analogues: Structure-Activity Study and Synergistic Effect with Antibiotics” (J Nat Prod, 2016).

In brackets after ≈: the same amount, converted by molar mass. Non-standard residues stand in square brackets, D forms with d. Residues, ends and D or L forms follow the SMILES beside them.

Series [1] concerns Staphylococcus epidermidis. Description: Antimicrobial activity against Staphylococcus epidermidis assessed as reduction in bacterial growth after 20 hrs by broth microdilution assay.
In series [2] the test system is Staphylococcus aureus. Description: Antimicrobial activity against Staphylococcus aureus clinical isolates from Liberec regional hospital assessed as reduction in bacterial growth after 20 hrs by broth microdilution assay.
For series [3], the system named is Pseudomonas aeruginosa. Description: Antimicrobial activity against Pseudomonas aeruginosa 5482 assessed as reduction in bacterial growth after 20 hrs […]. It counts as functional. The following applies: Pseudomonas aeruginosa, 5482, 20 h. The procedure, abridged:
(§1)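 Broth microdilution in LB (YPG for C. albicans) with 2-fold serial dilutions, final 0.1–100 μM. Mid-log cells grown 3–5 h at 37 °C were added at about 5 × 10^5 cfu/mL, then incubated 20 h at 37 °C with shaking. A540 was read every 15 min to build growth curves. Medium with cells served as growth control; at least three runs in duplicate.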

The test system of the next series is Candida albicans. Description: Antifungal activity against Candida albicans assessed as reduction in fungal growth after 20 hrs by […]. The format is functional. In a few lines:
as §1

In series [4] the test system is Staphylococcus aureus. Description: Antimicrobial activity against Staphylococcus aureus 6271 assessed as reduction in bacterial growth after 20 hrs by broth microdilution assay. The conditions noted are these: Staphylococcus aureus, 6271, 20 h.
In series [5] the test system is Pseudomonas aeruginosa. Description: Antimicrobial activity against Pseudomonas aeruginosa clinical isolates assessed as FIC index in presence of rifampicin after 20 hrs by drop diffusion test. The format is functional.
Series [6] deals with Pseudomonas aeruginosa. Description: Antimicrobial activity against Pseudomonas aeruginosa clinical isolates assessed as FIC index in presence of tetracycline after 20 hrs by drop diffusion test. It counts as functional.
The subject of another series is Micrococcus luteus. Description: Antimicrobial activity against Micrococcus luteus assessed as reduction in bacterial growth after 20 hrs by […]. It counts as functional. The procedure, abridged:
as §1

For series [7], the system named is Staphylococcus aureus. Description: Antimicrobial activity against Staphylococcus aureus clinical isolates from university hospital in Motol assessed as reduction in bacterial growth after 20 hrs by drop diffusion test. It counts as functional.
The subject of series [8] is Pseudomonas aeruginosa. Description: Antimicrobial activity against Pseudomonas aeruginosa clinical isolates assessed as reduction in bacterial growth after 20 hrs by […]. It counts as functional. In a few lines:
as §1

The nature of series [9]: Hemolytic activity in human type RBC after 1 hr. It counts as ADME, cell-based, Erythrocyte. The following applies: red blood cells (erythrocytes), read-out: LC50. In a few lines: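 Peptides at 2.5–400 μM were incubated with a 4% suspension of human erythrocytes in physiological solution for 1 h at 37 °C, then centrifuged at 250g for 5 min; supernatant A540 was read. Saline-treated cells gave 0% lysis and 0.2% Triton X-100 gave 100%. LC50 is the concentration lysing 50% of cells; duplicates in at least two independent experiments.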

The test system of a further series is Escherichia coli. Description: Antimicrobial activity against Escherichia coli assessed as reduction in bacterial growth after 20 hrs by […]. The format is functional. The procedure, abridged:
as §1

In the next series the test system is Bacillus subtilis. Description: Antimicrobial activity against Bacillus subtilis assessed as reduction in bacterial growth after 20 hrs by […]. It counts as functional. The procedure, abridged: as §1
The subject of series [10] is Staphylococcus aureus. Description: Antimicrobial activity against Staphylococcus aureus clinical isolates assessed as FIC index in presence of amoxicillin after 20 hrs by drop diffusion test. It counts as functional.

Take H-GIMSSLMKKLKAHIAK-NH2: the MIC is 16 µM in series [1]; over 100 µM in the series on Staphylococcus aureus [2]; 26 µM in the series on Pseudomonas aeruginosa [3]; 23 µM with Candida albicans; over 100 µM in the series on Staphylococcus aureus [4]; at most 3 µM in the series with Micrococcus luteus. For the same compound, the MIC in the series on Staphylococcus aureus [7] was over 100 µM; with Pseudomonas aeruginosa [8], 47 µM; in the series on Escherichia coli, 30 µM; in the series on Bacillus subtilis it was at most 7 µM. Besides, the results for the “fractional inhibitory concentration index (FICI)” value with Pseudomonas aeruginosa [5] and in the series with Pseudomonas aeruginosa [6] were 0.21 and 0.31, respectively. In addition, the HC50 at 1 h in series [9] was over 400 µM.

As to H-GILSSLLKKWKKIIAK-NH2, the “fractional inhibitory concentration index (FICI)” value came to 0.44 in the series with Staphylococcus aureus [10], 0.42 in the series with Pseudomonas aeruginosa [5] and 0.58 in the series on Pseudomonas aeruginosa [6]. Further, the MIC was 2.7 µM in series [1]; 7.8 µM with Staphylococcus aureus [2]; 5 µM in the series on Pseudomonas aeruginosa [3]; 11 µM in the series on Candida albicans; 20 µM with Staphylococcus aureus [4]; at most 3 µM in the series with Micrococcus luteus. Further, the MIC is 20 µM in the series on Staphylococcus aureus [7], 7.1 µM in the series with Pseudomonas aeruginosa [8], 7.5 µM in the series on Escherichia coli and at most 7 µM in the series on Bacillus subtilis. Further, the HC50 at 1 h in [9] was over 400 µM.

Take H-GIMSSLMKKLAAHIKK-NH2: the MIC in series [1] is 11 µM; in the series with Staphylococcus aureus [2], 77 µM; with Pseudomonas aeruginosa [3], 23 µM; in the series on Candida albicans it was 5 µM; in the series with Staphylococcus aureus [4], 85 µM; in the series on Micrococcus luteus it was at most 3 µM. The MIC in the series on Staphylococcus aureus [7] was 90 µM; in the series with Pseudomonas aeruginosa [8], 46 µM; with Escherichia coli, 20 µM; in the series on Bacillus subtilis, at most 7 µM. The HC50 at 1 h in series [9] is over 400 µM.

For H-GILSSLLKKLKKIIAK-NH2, the “fractional inhibitory concentration index (FICI)” value came to 0.69 in the series on Staphylococcus aureus [10], 0.39 in the series with Pseudomonas aeruginosa [5] and 0.54 in the series with Pseudomonas aeruginosa [6]. The MIC in [1] is 1.8 µM; with Staphylococcus aureus [2], 3.8 µM; in the series with Pseudomonas aeruginosa [3], 5 µM; in the series with Candida albicans, 10 µM; in the series with Staphylococcus aureus [4], 16 µM; in the series with Micrococcus luteus, at most 3 µM. Also, the MIC in the series with Staphylococcus aureus [7] was 5 µM; in the series with Pseudomonas aeruginosa [8], 7.5 µM; with Escherichia coli it was 8 µM; in the series with Bacillus subtilis, at most 7 µM. In addition, in series [9], the HC50 at 1 h stood at 284 µM.

For the compound `CC[C@@H](C)[C@@H](NC(=O)CN)C(=O)N[C@H](CCSC)C(=O)N[C@H](CO)C(=O)N[C@H](CO)C(=O)N[C@H](CC(C)C)C(=O)N[C@H](CCSC)C(=O)N[C@H](CCCCN)C(=O)N[C@H](CCCCN)C(=O)N[C@H](CC(C)C)C(=O)N[C@H](CCCCN)C(=O)N[C@H](CCCCN)C(=O)N[C@@H](C(=O)N[C@@H](C(=O)N[C@H](C)C(=O)N[C@H](CCCCN)C(N)=O)[C@H](C)CC)[C@H](C)CC` (H-G[dI][dM][dS][dS][dL][dM][dK][dK][dL][dK][dK][dI][dI][dA][dK]-NH2), the “fractional inhibitory concentration index (FICI)” value in the series on Staphylococcus aureus [10] was found to be 0.54; in the series with Pseudomonas aeruginosa [5], 0.32; in the series on Pseudomonas aeruginosa [6] it was 0.67. The MIC was 2.2 µM (≈ 3.93 µg/mL) in [1]; 7 µM (≈ 12.5 µg/mL) in the series on Staphylococcus aureus [2]; 3.2 µM (≈ 5.72 µg/mL) in the series with Pseudomonas aeruginosa [3]; 8 µM (≈ 14.3 µg/mL) with Candida albicans; 13 µM (≈ 23.2 µg/mL) with Staphylococcus aureus [4]; at most 3 µM in the series on Micrococcus luteus. In addition, the MIC was 16 µM (≈ 28.6 µg/mL) in the series with Staphylococcus aureus [7], 8.5 µM (≈ 15.2 µg/mL) with Pseudomonas aeruginosa [8], 6.3 µM (≈ 11.3 µg/mL) in the series on Escherichia coli and at most 7 µM in the series with Bacillus subtilis. The HC50 at 1 h in series [9] is over 400 µM.

Take H-GIMSSLMKKLAKHIAK-NH2: the “fractional inhibitory concentration index (FICI)” value in the series on Staphylococcus aureus [10] is listed as 0.31; in the series on Pseudomonas aeruginosa [5], 0.25; in the series on Pseudomonas aeruginosa [6], 0.54. For the same compound, the MIC in series [1] was 6.2 µM; in the series with Staphylococcus aureus [2], 35 µM; in the series with Pseudomonas aeruginosa [3] it was 7.9 µM; with Candida albicans, 14 µM; in the series with Staphylococcus aureus [4], 63 µM; in the series on Micrococcus luteus, at most 3 µM. In addition, the minimum inhibitory concentration (MIC) is 63 µM in the series on Staphylococcus aureus [7], 20 µM in the series on Pseudomonas aeruginosa [8], 15 µM in the series with Escherichia coli and at most 7 µM in the series with Bacillus subtilis. Further, the HC50 at 1 h in [9] was over 400 µM.

Take H-GIMSSLMKKLKKIIKK-NH2: the “fractional inhibitory concentration index (FICI)” value is reported as 0.17 in the series on Staphylococcus aureus [10], 0.36 in the series with Pseudomonas aeruginosa [5] and 0.63 in the series on Pseudomonas aeruginosa [6]. Besides, the MIC in series [1] was 1.7 µM; with Staphylococcus aureus [2], 18 µM; with Pseudomonas aeruginosa [3], 7.1 µM; in the series with Candida albicans it was 6.3 µM; with Staphylococcus aureus [4], 54 µM; in the series with Micrococcus luteus, at most 3 µM. For the same compound, the MIC was 65 µM with Staphylococcus aureus [7], 9.9 µM in the series on Pseudomonas aeruginosa [8], 22 µM with Escherichia coli and at most 7 µM in the series on Bacillus subtilis. Further, the HC50 at 1 h in series [9] was over 400 µM.

On to H-GIMSSLMKKLKKHIAK-NH2, for which the MIC in [1] is 10 µM; in the series with Staphylococcus aureus [2], over 100 µM; in the series on Pseudomonas aeruginosa [3], 6.4 µM; with Candida albicans, 12 µM; in the series on Staphylococcus aureus [4] it was over 100 µM; with Micrococcus luteus, at most 3 µM. For the same compound, the MIC is over 100 µM with Staphylococcus aureus [7], 17 µM in the series on Pseudomonas aeruginosa [8], 26 µM with Escherichia coli and at most 7 µM in the series on Bacillus subtilis. For the same compound, the “fractional inhibitory concentration index (FICI)” value was 0.23 with Pseudomonas aeruginosa [5] and 0.39 in the series with Pseudomonas aeruginosa [6]. Also, in series [9], the HC50 at 1 h is over 400 µM.

On to `CC1(C)S[C@@H]2[C@H](NC(=O)[C@H](N)c3ccc(O)cc3)C(=O)N2[C@H]1C(=O)O` [AMOXICILLIN], for which the MIC in series [1] is 35 µM (≈ 12.8 µg/mL); in the series with Staphylococcus aureus [2], 35 µM (≈ 12.8 µg/mL); with Pseudomonas aeruginosa [3] it was over 100 µM; in the series on Staphylococcus aureus [4], 17 µM (≈ 6.21 µg/mL); with Staphylococcus aureus [7], 3.5 µM (≈ 1.28 µg/mL); in the series on Pseudomonas aeruginosa [8] it was over 100 µM. The MIC in the series with Escherichia coli came out at 2.7 µM (≈ 0.987 µg/mL).

As for H-GILSSLWKKPKKIIAK-NH2, the MIC in series [1] was over 100 µM; in the series with Staphylococcus aureus [2], over 100 µM; in the series with Pseudomonas aeruginosa [3], 98 µM; in the series with Candida albicans it was over 100 µM; with Staphylococcus aureus [4] it was over 100 µM; in the series with Micrococcus luteus it was 5.8 µM. The MIC in the series on Staphylococcus aureus [7] is over 100 µM; in the series with Pseudomonas aeruginosa [8], over 100 µM; with Escherichia coli it was over 100 µM; with Bacillus subtilis, 49 µM. Also, the HC50 at 1 h in [9] is over 400 µM.

For H-GIMISLMKKLAAHIAK-NH2, the minimum inhibitory concentration (MIC) in series [1] is 8.8 µM; in the series with Staphylococcus aureus [2], 35 µM; with Pseudomonas aeruginosa [3], 47 µM; in the series on Candida albicans, 12 µM; with Staphylococcus aureus [4], 43 µM; with Micrococcus luteus it was at most 3 µM. For the same compound, the MIC in the series on Staphylococcus aureus [7] was 65 µM; in the series on Pseudomonas aeruginosa [8] it was over 100 µM; in the series on Escherichia coli, 12 µM; in the series with Bacillus subtilis, at most 7 µM. Besides, in series [9], the HC50 at 1 h was 320 µM.

Take H-GIMSSLMKKLAAHIAK-NH2: the minimum inhibitory concentration (MIC) in series [1] was 13 µM; in the series with Staphylococcus aureus [2] it was 53 µM; in the series with Pseudomonas aeruginosa [3], 20 µM; in the series on Candida albicans, 18 µM; with Staphylococcus aureus [4], 63 µM; in the series on Micrococcus luteus, at most 3 µM. Also, the MIC was 64 µM in the series on Staphylococcus aureus [7], 68 µM in the series on Pseudomonas aeruginosa [8], 15 µM in the series on Escherichia coli and at most 7 µM in the series with Bacillus subtilis. Moreover, the entries for the “fractional inhibitory concentration index (FICI)” value in the series with Pseudomonas aeruginosa [5] and with Pseudomonas aeruginosa [6] were 0.26 and 0.56, respectively. For the same compound, the HC50 at 1 h in series [9] was over 400 µM.
